Compound activity (PubChem BioAssay)
BaF3 parental = parental Ba/F3 viability inhibition as JAK2V617F counter-screen. CellTiter-Glo ATP luminescence. inhibition, % at 5.6 µM. actives 1.1% (n = 220,000). AID 1486;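 active = inhibition above a per-campaign cutoff, the mean inhibition of all tested compounds plus 3 SD, cut at about 27% in these data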;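 note: 0% = DMSO wells and 100% = JAK Inhibitor I control wells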
MT stabilizer = microtubule stabilizers in HeLa cells. HeLa tubulin immunostaining HCS, 24 h; share of cells brighter than vehicle mean+2SD. % tubulin-high responders, % at 10 µM. actives 0.83% (n = 200,000);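 active = plate Z-score above 3 for both tubulin-high and condensed-nucleus cell shares, with cell loss under 80%, at 10 µM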;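 note: anti alpha tubulin signal scored within the nucleus-defined area of each cell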
APP transl inh = APP translation inhibition | actives 0.82% (n = 190,000) | SH-SY5Y APP 5'UTR-luciferase reporter, luminescence | inhibition, % at 2 µM;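 active = inhibition above a set limit, derived from the sample mean plus 3 SD, cut at about 45% in these data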
bCat nuc transl = beta-catenin nuclear translocation modulation | HeLa beta-catenin nuclear translocation, immunofluorescence imaging | nuclear translocation activity, % at 5 µM | actives 0.3% (n = 190,000);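 active = nuclear translocation activity above 50% at 5 µM, with a well cell count of 50 or more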;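 note: per-cell ratio of nuclear to cytoplasmic median beta-catenin stain intensity; plate controls were DMSO negative control for no effect and GSK-3 inhibitor IX positive control for full effect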
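Test system: human HeLa cells, endogenous beta-catenin. Times: 24 h compound exposure, 37°C. Measured by: beta-catenin immunofluorescence imaging with DAPI.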
IEC-6 tox = kills IEC-6 intestinal cells in KLF5 counter-screen. IEC-6 cytotoxicity, luminescence viability. inhibition, % at 5 µM. actives 0.78% (n = 290,000). AID 1825; in the data active = inhibition above about 22%;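 note: 0% = plate median of test compound wells and 100% = cytotoxic reference compound wells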
Ba/F3 V617F tox = lowers viability of Ba/F3 cells expressing EpoR and JAK2V617F; ATP luminescence; inhibition, % at 5.6 µM; actives 1.1% (n = 220,000);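 active = inhibition above the campaign mean plus 3 SD over all tested compounds, cut at about 24% in these data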;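 note: cytokine-independent growth of Ba/F3 cells driven by EpoR plus mutant JAK2; 0% = DMSO-treated cells and 100% = JAK inhibitor I control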
* hit, by the source's call; nt = not tested or not shown. The list is not random: actives were taken first. Their share in the collection is about 2.2%.

SMILES	BaF3 parental	MT stabilizer	APP transl inh	bCat nuc transl	IEC-6 tox	Ba/F3 V617F tox
CCCc1n(CC)c2ccccc2[n+]1CC(O)COC1CCCCC1 (centres undefined)	50*	4	4	-4	2	33*
CCOc1ccccc1CNC(=O)c1ccc(NC(=O)C2=CSCCO2)cc1	nt	nt	nt	nt	1	nt
Cc1cc(=O)oc2cc(OCC(=O)N/N=C/c3ccccc3O)ccc12	nt	nt	nt	nt	-4	nt
Cc1c(NC(=O)c2cc3nc(-c4ccc(Br)cc4)cc(C(F)(F)F)n3n2)c(=O)n(-c2ccccc2)n1C	94*	2	12	-2	3	2
O=[N+]([O-])c1ccc(NCc2ccccc2)nc1	75*	1	-14	1	6	32*
CCN(CC)S(=O)(=O)c1ccc2[nH]cc(C(=O)NCCC3=CCCCC3)c(=O)c2c1	9	33*	5	0	0	0
CCOc1ccc(NS(=O)(=O)c2cc(NC(=O)c3ccc(C)cc3)ccc2Cl)cc1	70*	21*	87*	24	56*	80*
COc1ccc(CN(CC(=O)NCc2ccccc2)C(=O)CCC(=O)Nc2ccccn2)cc1	nt	nt	nt	nt	-5	nt
CSc1nc(C)cc(OCC(=O)N/N=C/c2ccccc2O)n1	8	17*	41	94*	0	-1
Nc1ccc2nc3c(c(Cl)c2c1)CCCC3	63*	nt	nt	25	3	17
S=C(Nc1ccc(Cl)cc1)N1CCN(C2CCCCC2)CC1	36*	2	-10	0	-4	23
CCOC(=O)c1sc(NC(=O)c2cc(-c3ccccc3)nc3ccccc23)c(C#N)c1C	-2	5	-7	nt	-3	-3
COC(=O)c1cc2ccsc2n1CC(=O)Nc1cc(Cl)ccc1OC	3	30*	11	nt	-2	0
CCN1/C(=C/C=C/C=C/c2sc3ccccc3[n+]2CC)Sc2ccccc21	48*	95	82*	nt	5	51*
Cc1cc(C)c(NS(=O)(=O)c2cccc3cccnc23)c(C)c1	-2	2	12	-1	-1	-1
CCCCC(=O)N/N=C/c1ccc(Sc2cccc3cccnc23)o1	2	3	-1	2	7	0
O=C1[C@@H]2Cc3c([nH]c4ccccc34)C(c3ccccc3)N2C(=O)CN1C1CC1 (some centres undefined)	nt	nt	nt	nt	-11	nt
Cc1nc2ccccc2n1CC(O)COCC1CC=CCC1 (centres undefined)	5	1	13	0	4	-5
CCOC(=O)C1CCCCN1C(=O)CCn1nnnc1CN1CCOCC1 (centres undefined)	nt	nt	nt	nt	1	nt
Cc1[nH]n(-c2ccccc2)c(=O)c1/C=N/Nc1nncc(-c2ccccc2)n1	36*	2	82*	-2	0	53*
CCOC(=O)C1=C(C)N=c2s/c(=C\c3ccc(O)c([N+](=O)[O-])c3)c(=O)n2C1c1ccccc1OC (centres undefined)	nt	nt	nt	nt	-12	nt
CCCCCCCC[n+]1c(C)n(-c2ccccc2)c2ccc(NC(C)=O)cc21	74*	5	-9	-2	9	87*
Cc1nc2c(-c3ccccc3)c(C)[nH]n2c(=O)c1Cc1ccccc1	2	4	12	1	4	-4
COc1cc([N+](=O)[O-])ccc1NC(=S)NNC(=O)CCC(=O)Nc1ccccc1Cl	nt	nt	nt	nt	-10	nt
Cc1ccc(-c2c[n+](CC(=O)OCc3ccccc3)c3n2CCC3)cc1	4	1	-23	3	-3	0
SMILES	BaF3 parental	MT stabilizer	APP transl inh	bCat nuc transl	IEC-6 tox	Ba/F3 V617F tox
C=CCNC1=C(Cl)C(=O)c2ccccc2C1=O	1	4	-3	0	27*	0
COc1ccccc1N1CCN(CCN2C(=O)C3CCCCN3C2=O)CC1 (centres undefined)	nt	nt	nt	nt	-7	nt
O=C(/C=C/c1ccccc1)Nc1cccc(C(=O)O)c1	10	2	64*	0	4	-2
CN1/C(=C\C(=O)c2ccco2)C(C)(C)c2ccccc21	65*	2	-8	0	9	72*
CCOc1c(OC)cccc1C1CC(=O)Nc2cc3c(cc21)OCCO3 (centres undefined)	5	22*	2	7	-4	0
c1ccc(CCCNCC2COc3ccccc3O2)cc1 (centres undefined)	0	2	73*	1	2	1
CC(=O)Nc1cccc(C(=O)N/N=C/c2ccc(C)o2)c1	7	nt	-7	2	6	5
